Data: ChEMBL document CHEMBL1140920, “Design, synthesis, and biological evaluation of 6alpha- and 6beta-N-heterocyclic substituted naltrexamine derivatives as mu opioid receptor selective antagonists” (J Med Chem, 2009)

Legend:
Mus musculus [1] = test: Induction of antinociception in sc dosed Swiss Webster mouse after 20 mins by warm water tail immersion test; type: functional
Mu-type opioid receptor [2] = biological target: T1, Mu-type opioid receptor (Homo sapiens, UniProt P35372); test: Activity at monocloned mu opioid receptor expressed in CHO cells by [35S]GTPgammaS binding assay relative to DAMGO; type: functional, cell-based
[3] = biological target: Kappa-type opioid receptor (Homo sapiens, UniProt P41145); test: Displacement of [3H]norBNI from monocloned kappa opioid receptor expressed in CHO cells; type: cell-based
Outline: (§1)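 CHO cell membranes expressing cloned receptor incubated with radioligand plus varying test drug concentrations, 30 °C, 1 h. IC50 from linear regression of Hill plots, converted to Ki by Cheng-Prusoff; selectivity as Ki ratios.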

[4] = biological target: Delta-type opioid receptor (Homo sapiens, UniProt P41143); test: Displacement of [3H]NTI from monocloned delta opioid receptor expressed in CHO cells; type: cell-based; outline: as §1
[5] = Selectivity ratio of Ki for monocloned delta opioid receptor to Ki for monocloned mu opioid receptor; outline: as §1
Mu-type opioid receptor [6] = biological target: T1, Mu-type opioid receptor; test: Displacement of [3H]naloxone from monocloned mu opioid receptor expressed in CHO cells; type: cell-based; outline: as §1
Mu-type opioid receptor [7] = biological target: T1, Mu-type opioid receptor; test: Activity at monocloned mu opioid receptor expressed in CHO cells by [35S]GTPgammaS binding assay; type: functional, cell-based
Outline: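 Membranes from CHO cells stably expressing cloned MOR, the same membranes as used for binding. [35S]GTPγS binding as the functional read-out. Potency also reported. n = 3.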

[8] = Selectivity ratio of Ki for monocloned kappa opioid receptor to Ki for monocloned mu opioid receptor; outline: as §1
[9] = Binding affinity to mu opioid W318A mutant receptor expressed in CHO cells; type: cell-based
[10] = Binding affinity to mu opioid Y210A mutant receptor expressed in CHO cells; type: cell-based
Mu-type opioid receptor [11] = biological target: T1, Mu-type opioid receptor; test: biochemical
Mus musculus [12] = test: Inhibition of morphine-induced antinociception in sc dosed Swiss Webster mouse assessed as dose producing 50% antagonism of morphine response preincubated for 5 mins before the addition of morphine assessed after 20 mins by warm water tail immersion test; type: functional

Sequence of Kappa-type opioid receptor (P41145 whole entry): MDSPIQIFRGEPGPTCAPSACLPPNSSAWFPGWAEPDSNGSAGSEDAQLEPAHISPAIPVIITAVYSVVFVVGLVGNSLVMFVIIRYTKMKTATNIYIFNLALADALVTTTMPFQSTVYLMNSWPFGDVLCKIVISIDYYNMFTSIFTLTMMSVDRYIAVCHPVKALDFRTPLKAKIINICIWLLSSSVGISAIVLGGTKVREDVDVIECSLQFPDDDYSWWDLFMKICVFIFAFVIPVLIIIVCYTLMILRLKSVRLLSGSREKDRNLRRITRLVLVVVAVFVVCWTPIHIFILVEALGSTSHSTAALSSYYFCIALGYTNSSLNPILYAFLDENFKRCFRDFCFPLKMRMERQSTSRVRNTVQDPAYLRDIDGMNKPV
T1 sequence (P35372 whole entry): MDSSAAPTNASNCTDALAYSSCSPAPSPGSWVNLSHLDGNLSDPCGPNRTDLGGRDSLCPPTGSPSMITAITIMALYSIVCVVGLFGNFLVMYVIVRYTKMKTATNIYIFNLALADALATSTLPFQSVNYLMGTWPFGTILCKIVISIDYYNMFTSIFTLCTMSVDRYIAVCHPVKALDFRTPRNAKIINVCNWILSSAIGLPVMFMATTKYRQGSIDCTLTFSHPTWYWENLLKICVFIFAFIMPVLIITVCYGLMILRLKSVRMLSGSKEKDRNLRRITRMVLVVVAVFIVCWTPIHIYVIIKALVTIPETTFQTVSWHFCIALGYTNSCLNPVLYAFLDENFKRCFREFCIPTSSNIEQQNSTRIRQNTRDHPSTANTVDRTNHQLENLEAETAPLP
Sequence of Delta-type opioid receptor (P41143 whole entry): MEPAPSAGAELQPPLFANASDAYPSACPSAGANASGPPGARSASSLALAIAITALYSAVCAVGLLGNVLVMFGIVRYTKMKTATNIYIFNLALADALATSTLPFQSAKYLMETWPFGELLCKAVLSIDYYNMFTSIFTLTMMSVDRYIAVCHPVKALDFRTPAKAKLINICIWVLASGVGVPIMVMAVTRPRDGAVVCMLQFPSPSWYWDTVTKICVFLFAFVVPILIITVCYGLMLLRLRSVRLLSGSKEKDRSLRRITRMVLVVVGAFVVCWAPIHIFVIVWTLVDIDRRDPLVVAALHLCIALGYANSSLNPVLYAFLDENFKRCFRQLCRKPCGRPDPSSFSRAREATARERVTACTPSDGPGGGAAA

SMILES | ED50 (Mus musculus [1]) [mg/kg] | Activity (Mu-type opioid receptor [2]) [%] | Ki [3] [nM] | Ki [4] [nM] | Ratio Ki [5] | Ki (Mu-type opioid receptor [6]) [nM] | Emax (Mu-type opioid receptor [7]) [%] | EC50 (Mu-type opioid receptor [7]; read-out: EC50) [nM] | Ratio Ki [8] | IC50 [9] [nM] | IC50 [10] [nM] | IC50 (Mu-type opioid receptor [11]) [nM] | Activity (Mus musculus [12]) [mg/kg] | EC50 (Mu-type opioid receptor [7]; cho)
O=C(N[C@H]1CC[C@@]2(O)[C@H]3Cc4ccc(O)c5c4[C@@]2(CCN3CC2CC2)[C@H]1O5)c1ccc2ccccc2n1 | 4.57 | 65.4 | 9.84 | 148 | 693 | 0.21 | 240 | 0.09 | 46 | – | – | – | – | –
O=C(N[C@H]1CC[C@@]2(O)[C@H]3Cc4ccc(O)c5c4[C@@]2(CCN3CC2CC2)[C@H]1O5)c1cc2ccccc2cn1 | – | 15.8 | 26.5 | 132 | 241 | 0.55 | 58 | 4.36 | 48 | > 1000 | 3.31 | 5.42 | – | –
O=C(N[C@H]1CC[C@@]2(O)[C@H]3Cc4ccc(O)c5c4[C@@]2(CCN3CC2CC2)[C@H]1O5)c1ccccn1 | – | 37.8 | 223 | 64.5 | 24 | 2.65 | 134 | 23.9 | 84 | – | – | – | 0.89 | –
O=C(N[C@@H]1CC[C@@]2(O)[C@H]3Cc4ccc(O)c5c4[C@@]2(CCN3CC2CC2)[C@H]1O5)c1cc2ccccc2cn1 | 1.19 | 33 | 1.58 | 15.4 | 156 | 0.1 | 121 | 0.27 | 16 | – | – | – | – | –
O=C(N[C@@H]1CC[C@@]2(O)[C@H]3Cc4ccc(O)c5c4[C@@]2(CCN3CC2CC2)[C@H]1O5)c1cnc2ccccc2c1 | – | 53.4 | 0.57 | 11.6 | 157 | 0.07 | 196 | – | 8 | – | – | – | 42.55 | 0.29
O=C(N[C@@H]1CC[C@@]2(O)[C@H]3Cc4ccc(O)c5c4[C@@]2(CCN3CC2CC2)[C@H]1O5)c1ccc2ccccc2n1 | 0.04 | 40.9 | 5.04 | 3.86 | 36 | 0.11 | 150 | 0.69 | 47 | – | – | – | – | –
O=C(N[C@@H]1CC[C@@]2(O)[C@H]3Cc4ccc(O)c5c4[C@@]2(CCN3CC2CC2)[C@H]1O5)c1cccnc1 | – | 29.1 | 5.42 | 192 | 1410 | 0.14 | 107 | 0.33 | 40 | – | – | – | 1.38 | –
O=C(N[C@H]1CC[C@@]2(O)[C@H]3Cc4ccc(O)c5c4[C@@]2(CCN3CC2CC2)[C@H]1O5)c1cccnc1 | – | 44.8 | 77.2 | 40.8 | 265 | 0.15 | 164 | 1.01 | 501 | – | – | – | 36.77 | –
O=C(N[C@H]1CC[C@@]2(O)[C@H]3Cc4ccc(O)c5c4[C@@]2(CCN3CC2CC2)[C@H]1O5)c1ccc2ccccc2c1 | – | – | 609 | 518 | 62 | 8.36 | – | – | 73 | – | – | – | – | –
O=C(N[C@@H]1CC[C@@]2(O)[C@H]3Cc4ccc(O)c5c4[C@@]2(CCN3CC2CC2)[C@H]1O5)c1ccncc1 | – | 22.7 | – | – | – | – | 83.3 | – | – | > 1000 | – | – | – | –
O=C(N[C@@H]1CC[C@@]2(O)[C@H]3Cc4ccc(O)c5c4[C@@]2(CCN3CC2CC2)[C@H]1O5)c1ccccc1 | – | – | 7.79 | – | – | 0.92 | – | – | – | – | – | – | – | –
O=C(N[C@H]1CC[C@@]2(O)[C@H]3Cc4ccc(O)c5c4[C@@]2(CCN3CC2CC2)[C@H]1O5)c1ccccc1 | – | – | 41.7 | – | – | 1.41 | – | – | – | – | – | – | – | –
COc1cccc2c1[C@]13CCN(CC4CC4)[C@H](C2)[C@]1(OC)CCC(=O)C3 | – | – | – | – | 40 | – | – | – | 45 | – | – | – | – | –
O=C(N[C@H]1CC[C@@]2(O)[C@H]3Cc4ccc(O)c5c4[C@@]2(CCN3CC2CC2)[C@H]1O5)c1ccncc1 | – | 37.3 | 19.6 | – | – | – | 137 | – | – | – | – | – | – | –
O=C(N[C@@H]1CC[C@@]2(O)[C@H]3Cc4ccc(O)c5c4[C@@]2(CCN3CC2CC2)[C@H]1O5)c1ccccn1 | – | 41.1 | 278 | 215 | 37 | 5.85 | 151 | 26.3 | 47 | – | – | – | 0.33 | –
O=C(N[C@@H]1CC[C@@]2(O)[C@H]3Cc4ccc(O)c5c4[C@@]2(CCN3CC2CC2)[C@H]1O5)c1ccc2ccccc2c1 | – | – | 65.3 | 29.3 | 0.5 | 55.6 | – | – | 1 | – | – | – | – | –
O=C(N[C@H]1CC[C@@]2(O)[C@H]3Cc4ccc(O)c5c4[C@@]2(CCN3CC2CC2)[C@H]1O5)c1cnc2ccccc2c1 | – | 44.8 | 1.81 | 32.2 | 277 | 0.12 | 164 | 2.29 | 16 | – | – | – | 4.45 | –
